Reference: ChEMBL document CHEMBL1157786, “Investigation of the bioactive conformation of histamine H3 receptor antagonists by the cyclopropylic strain-based conformational restriction strategy” (J Med Chem, 2010)
Activity calls are given as the source filed them. The rule behind the calls is not given here.

Key:
Histamine H3 receptor [1] = target: T1, Histamine H3 receptor (Homo sapiens, UniProt Q9Y5N1); assay: Antagonist activity at human histamine H3 receptor expressed in human HEK293-EBNA cells assessed as inhibition of histamine-induced response at 100 uM by luciferase reporter gene assay; type: functional, cell-based
T1 sequence (Q9Y5N1 whole entry): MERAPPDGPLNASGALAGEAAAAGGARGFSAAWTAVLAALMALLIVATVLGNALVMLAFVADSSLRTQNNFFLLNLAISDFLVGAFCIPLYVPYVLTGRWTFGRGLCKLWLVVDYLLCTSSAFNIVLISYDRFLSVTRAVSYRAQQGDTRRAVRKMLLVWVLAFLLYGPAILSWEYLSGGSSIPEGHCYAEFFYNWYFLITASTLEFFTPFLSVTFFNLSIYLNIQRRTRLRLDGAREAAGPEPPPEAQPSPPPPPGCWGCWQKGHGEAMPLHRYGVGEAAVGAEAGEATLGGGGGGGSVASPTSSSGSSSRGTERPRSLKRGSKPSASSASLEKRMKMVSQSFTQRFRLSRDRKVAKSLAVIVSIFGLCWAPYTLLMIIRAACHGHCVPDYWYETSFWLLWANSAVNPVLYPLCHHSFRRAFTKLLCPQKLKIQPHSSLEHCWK

Histamine H3 receptor [2] = target: T1, Histamine H3 receptor; assay: Displacement of [3H]N-alpha-methyl-histamine from human histamine H3 receptor expressed in human HEK293-EBNA cells; type: cell-based
Histamine H3 receptor [3] = target: T1, Histamine H3 receptor; assay: Agonist activity at human histamine H3 receptor expressed in human HEK293-EBNA cells by luciferase reporter gene assay; type: functional, cell-based
Method in brief: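 Human H3 receptor expressed individually in 293-EBNA cells; compounds tested for agonism at 10^-5 M in a luciferase reporter gene assay.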

inhibition (Histamine H3 receptor [1]) [%]	Ki (Histamine H3 receptor [2]) [nM]	Activity (Histamine H3 receptor [3])	Structure (SMILES)
96	–	inactive	CC[C@H](CNCc1ccc(Cl)cc1)[C@H]1C[C@@H]1c1c[nH]cn1
73	–	inactive	CC[C@H](CNCc1ccc(Cl)cc1)[C@@H]1C[C@H]1c1c[nH]cn1
95	19.8	inactive	CC[C@@H](CNCc1ccc(Cl)cc1)[C@@H]1C[C@H]1c1c[nH]cn1

Further lines, the compound ahead of its results:

Structure (SMILES)	inhibition (Histamine H3 receptor [1]) [%]	Ki (Histamine H3 receptor [2]) [nM]	Activity (Histamine H3 receptor [3])
Clc1ccc(CNCC[C@H]2C[C@@H]2c2c[nH]cn2)cc1	100	3.6	–
CC[C@@H](CNCc1ccc(Cl)cc1)[C@H]1C[C@@H]1c1c[nH]cn1	88	6.7	inactive
Clc1ccc(CNCC[C@@H]2C[C@H]2c2c[nH]cn2)cc1	100	8.4	–
CC[C@H](CNCc1ccc(Cl)cc1)[C@H]1C[C@@H]1c1cnc[nH]1	–	63	–
CC[C@H](CNCc1ccc(Cl)cc1)[C@@H]1C[C@H]1c1cnc[nH]1	–	129	–
